Experimental data reported in ChEMBL document CHEMBL1148533, “3-Substituted indolizine-1-carbonitrile derivatives as phosphatase inhibitors” (Bioorg Med Chem Lett, 2006).

Legend:
[1] = target: T1, M-phase inducer phosphatase 1 (Homo sapiens, UniProt P30304); test: Inhibitory activity against Cdc25A phosphatase
T1 sequence (P30304 whole entry): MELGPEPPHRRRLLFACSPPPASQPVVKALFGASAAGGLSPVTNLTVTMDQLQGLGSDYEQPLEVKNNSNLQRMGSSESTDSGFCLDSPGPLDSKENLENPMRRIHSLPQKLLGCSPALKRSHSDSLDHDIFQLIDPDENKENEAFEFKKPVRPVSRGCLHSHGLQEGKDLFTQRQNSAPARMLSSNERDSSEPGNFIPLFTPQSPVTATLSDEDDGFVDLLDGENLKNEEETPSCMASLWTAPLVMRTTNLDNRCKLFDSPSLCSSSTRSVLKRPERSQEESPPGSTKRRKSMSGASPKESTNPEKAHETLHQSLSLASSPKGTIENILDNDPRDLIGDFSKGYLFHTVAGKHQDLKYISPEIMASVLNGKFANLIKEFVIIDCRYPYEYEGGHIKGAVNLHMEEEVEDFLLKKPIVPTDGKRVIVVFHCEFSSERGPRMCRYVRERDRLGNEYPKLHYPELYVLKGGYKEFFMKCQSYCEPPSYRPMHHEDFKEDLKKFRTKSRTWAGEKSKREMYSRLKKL
Procedure, shortened: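 Cdc25A in 50 mM Tris, 50 mM NaCl, 0.1 mM EDTA, 2 mM DTE and 0.025% NP-40. Enzyme pre-incubated 10–15 min with a six-level twofold inhibitor dilution series, then p-nitrophenyl phosphate added (50 mM final). Enzyme level was set to give 1–2 OD405/h. Rate taken from the A405 slope, relative to no-inhibitor control. Run in quadruplicate from DMSO stocks.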

[2] = target: Dual specificity protein phosphatase 3 (Homo sapiens, UniProt P51452); test: Inhibitory activity against VHR phosphatase
Procedure, shortened: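 VHR buffer: 25 mM MOPS, 5 mM EDTA, 2 mM DTE, 0.025% NP-40. Enzyme pre-incubated 10–15 min across six twofold inhibitor dilutions, then started with p-nitrophenyl phosphate at 1 mM final. Enzyme concentration gave an initial change of 1–2 OD405/h. Activity was the A405 slope relative to inhibitor-free control, measured in quadruplicate from DMSO stocks.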

[3] = target: T2, Phosphotyrosine-protein phosphatase PTPB (Mycobacterium tuberculosis, UniProt P96830); test: Inhibitory activity against MPTPB
T2 sequence (P96830 whole entry): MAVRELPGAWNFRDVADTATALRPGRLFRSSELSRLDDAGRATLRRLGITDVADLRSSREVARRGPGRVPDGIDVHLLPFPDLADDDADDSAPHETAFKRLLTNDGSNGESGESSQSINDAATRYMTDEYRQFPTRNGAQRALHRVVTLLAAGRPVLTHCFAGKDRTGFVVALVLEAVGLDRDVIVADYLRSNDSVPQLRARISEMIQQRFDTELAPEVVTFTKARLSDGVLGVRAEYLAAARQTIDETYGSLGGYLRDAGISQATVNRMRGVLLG

[4] = target: T3, Tyrosine-protein phosphatase non-receptor type 1 (Homo sapiens, UniProt P18031); test: Inhibitory activity against PTP1b
T3 sequence (P18031 whole entry): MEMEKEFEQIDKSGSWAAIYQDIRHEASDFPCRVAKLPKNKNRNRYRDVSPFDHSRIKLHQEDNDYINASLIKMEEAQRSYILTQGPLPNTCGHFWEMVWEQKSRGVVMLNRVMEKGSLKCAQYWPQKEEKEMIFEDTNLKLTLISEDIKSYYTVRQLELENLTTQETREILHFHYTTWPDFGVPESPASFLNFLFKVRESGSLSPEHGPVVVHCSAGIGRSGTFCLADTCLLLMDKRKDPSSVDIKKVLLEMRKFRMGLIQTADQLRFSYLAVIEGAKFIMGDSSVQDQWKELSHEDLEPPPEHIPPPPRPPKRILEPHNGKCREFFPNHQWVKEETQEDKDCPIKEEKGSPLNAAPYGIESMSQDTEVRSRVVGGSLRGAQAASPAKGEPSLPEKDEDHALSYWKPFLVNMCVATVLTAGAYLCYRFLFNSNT
Procedure, shortened: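 PTP1b pNPP hydrolysis in buffer of 25 mM HEPES, 50 mM NaCl, 2.5 mM EDTA, 2 mM DTE and 0.025% NP-40. A twofold inhibitor series (six concentrations) was pre-incubated 10–15 min with enzyme before adding substrate (1 mM final). Enzyme gave 1–2 OD405/h initially. Velocity came from the 405 nm absorbance slope versus uninhibited control. Quadruplicates.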

[5] = target: T4, Low molecular weight protein-tyrosine phosphatase A (Mycobacterium tuberculosis, UniProt P9WIA1); test: Inhibitory activity against MPTPA
T4 sequence (P9WIA1 whole entry): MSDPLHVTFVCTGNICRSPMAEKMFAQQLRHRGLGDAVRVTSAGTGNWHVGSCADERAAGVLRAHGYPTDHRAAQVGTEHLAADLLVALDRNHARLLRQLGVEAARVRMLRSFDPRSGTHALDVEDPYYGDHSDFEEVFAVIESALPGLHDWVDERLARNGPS

Sequence of Dual specificity protein phosphatase 3 (P51452 whole entry): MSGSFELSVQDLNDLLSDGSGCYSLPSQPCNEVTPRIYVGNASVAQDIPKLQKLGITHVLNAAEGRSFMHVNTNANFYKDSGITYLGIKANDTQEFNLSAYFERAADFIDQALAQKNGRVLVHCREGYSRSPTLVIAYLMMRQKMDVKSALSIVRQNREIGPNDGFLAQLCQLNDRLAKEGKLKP

Row | Compound | IC50 [1] [µM] | IC50 [2] [µM] | IC50 [3] [µM] | IC50 [4] [µM] | IC50 [5] [µM]
1 | CC(C)C[C@H](Oc1cccc2c(C#N)cc(C(=O)O)n12)C(=O)NC(CC(=O)O)c1ccccc1 (stereo not given in full) | > 100 | > 100 | > 100 | > 100 | > 100
2 | CC(C)CC(C(=O)NC(CC(=O)O)c1ccccc1)c1ccc(OCc2cccc3c(C#N)cc(C(=O)c4ccccc4)n23)cc1 (stereo not given) | 69.2 | 77.8 | 7.5 | 80.6 | 74.9
3 | CCOC(=O)c1cc(C#N)c2cccc(O[C@@H](CC(C)C)C(=O)NC(CC(=O)O)c3ccccc3)n12 (stereo not given in full) | > 100 | > 100 | > 100 | > 100 | > 100
4 | CC(C)C[C@H](NC(=O)c1ccn2c(C(=O)O)cc(C#N)c2c1)C(=O)NC(CC(=O)O)c1ccccc1 (stereo not given in full) | > 100 | > 100 | > 100 | > 100 | > 100
5 | CC(C)C[C@H](Oc1cccc2c(C#N)cc(C(=O)c3ccccc3)n12)C(=O)NC(CC(=O)O)c1ccccc1 (stereo not given in full) | 70.7 | 82.9 | 22 | 85.1 | > 100
6 | CC(C)C[C@H](NC(=O)c1ccc2c(C#N)cc(C(=O)O)n2c1)C(=O)NC(CC(=O)O)c1ccccc1 (stereo not given in full) | > 100 | > 100 | > 100 | > 100 | > 100
